Experimental data as given in publication PMC6102747 (Molecular Medicine Reports, 2018).
“And” between values parts separate entries of the source, which are not always exact repeats. Identical values can stand only once. Like-named read-outs stand apart in the source and are kept apart here.

Legend:
Cyp3a1 = experiment: RT-qPCR mRNA expression in small intestine and liver; type: in vivo, rats; settings: KET 75 mg/kg i.g. 7 days, vs control, P<0.001
Cyp3a2 = experiment: as above; type: in vivo, rats; settings: KET 75 mg/kg i.g. 7 days, vs control, P<0.001
P-gp = experiment: Western blot protein expression in small intestine and liver; type: in vivo, rats; settings: rat, in vivo
Mdr1 = experiment: RT-qPCR mRNA expression in small intestine and liver; type: in vivo, rats; settings: VER 4 mg/kg i.g. 7 days, vs control, P<0.001
Summary of the method: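 Rats, 3 per group, dosed once daily for 7 days: phosphate buffer 5 ml/kg i.v., test compound 2.5/5/10 mg/kg i.v. in phosphate buffer, ketoconazole 75 mg/kg i.g. in olive oil, or verapamil 4 mg/kg i.g. in water. Olive oil 5 ml/kg gavaged 30 min after day-7 dose. Killed 24 h post-dose after overnight fast; liver and intestinal mucosa snap-frozen. qPCR: 40 cycles, 58°C annealing; 2−ΔΔCq.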

[1] = healthy volunteers, cited from earlier work

Compound: CC(=O)N1CCN(c2ccc(OCC3COC(Cn4ccnc4)(c4ccc(Cl)cc4Cl)O3)cc2)CC1 (stereo not shown) [KET, ketoconazole, reference compound]
- decrease in Cyp3a1 mRNA expression (Cyp3a1; liver): 78.64%
- decrease in Cyp3a1 mRNA expression (Cyp3a1; small intestine): 78.27%
- decrease in Cyp3a2 mRNA expression (Cyp3a2; liver): 87.39%
- decrease in Cyp3a2 mRNA expression (Cyp3a2; small intestine): 70.09%

Compound: COc1ccc(CCN(C)CCCC(C#N)(c2ccc(OC)c(OC)c2)C(C)C)cc1OC (stereo not shown) [VER, verapamil, reference compound]
- decrease in P-gp protein expression (P-gp): 85.02% and 84.54%
- decrease in Mdr1 mRNA expression (Mdr1; liver): 84.33%
- decrease in Mdr1 mRNA expression (Mdr1; small intestine): 65.32%

Compound: O=c1c(O)c(-c2ccc(O)c(O)c2)oc2cc(O)cc(O)c12 [quercetin]
- increase in AUC of CsA ([1]; CsA 30 min following quercetin administration): 36%
- increase in AUC of CsA ([1]; CsA 3 days following quercetin administration): 47%
- increase in AUC of CsA ([1]; co-administration of quercetin (5 mg/kg) and CsA): 18%
